Measurements taken from PMC3891043 (Canadian journal of chemistry, 2011).
Marks after values point to notes of the source that are not given here. Blank lines part the entries; values can stand above or below the molecule they belong to.

How the values were obtained:
[1] = Photolysis quantum yields; type: physicochemical; details: for Φdis, disappearance quantum yield (pHP diethyl phosphates) / Φdis, disappearance quantum yield (pHP acetates): λ = 300 nm; for Photochemical reactivity: photolysis in unbuffered H2O; for Φdis, disappearance quantum yield (pHP acetates): 20% aq CH3CN or DMSO
Method in brief: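 Caged compound (1–9 mmol/L) plus internal standard (caffeine or 4-acetamidophenol) in water, buffer or solvent, in a quartz tube. Irradiated in a Rayonet carousel (two 15 W, 3000 Å Hg lamps), with ferrioxalate actinometry. Aliquots taken every 30 s up to 5 min, diluted and run on C18 LC-MS (water/methanol gradient with ammonium formate/formic acid), three injections each. Quantitation used calibration curves; Φ = concentration change / photons absorbed. 1H NMR in D2O confirmed products.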

[2] = Laser flash photolysis / femtosecond pump-probe spectroscopy; type: physicochemical
Method in brief: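 Pump: 266 nm pulses (frequency-doubled 532 nm NOPA output from a 775 nm Ti/Sa laser), 1 μJ, <150 fs. Probe: supercontinuum from a CaF2 plate, 270–690 nm. Sample flowed through a 0.4 mm cell with a 0.2 mm spot. Probe and reference were read on photodiode arrays; cross-correlation <100 fs. Data to 50 ps were chirp-corrected, and 3–6 scans of 400 shots/point were averaged.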

[3] = Stability to aqueous hydrolysis; type: physicochemical; details: compared with other pHP phosphates
[4] = cited from earlier work
[5] = λ = 300 nm, reported earlier, for comparison, cited from earlier work
[6] = Stern-Volmer quenching with sorbate; type: physicochemical; details: unbuffered 18 MΩ Ultrapure H2O; from KSV with kq assumed kdiff ~ 7.2 × 10^9 s^−1
Method in brief: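 pHP GABA (0.001–0.01 mol/L) was diluted with potassium sorbate quencher (0–0.1 mol/L) and photolysed under the quantum-yield conditions (Rayonet, 3000 Å, LC-MS quantitation of GABA release). KSV came from Φ0/Φ vs [Q]. Triplet lifetime was obtained from KSV, taking kq as the diffusion rate in water.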

[7] = 300 nm, pH 7.3, HEPES (0.01 mol/L) and LiClO4 (0.1 mol/L)
[8] = 300 nm, pH 8.2, HEPES (0.01 mol/L) and LiClO4 (0.1 mol/L)
[9] = unbuffered 18 MΩ Ultrapure H2O, conversion <2%
[10] = 300 nm, pH 5.0, ammonium acetate (0.01 mol/L), buffered CH3CN–H2O
[11] = unbuffered H2O, singlet λmax ~ 315 nm
[12] = unbuffered CH3CN–H2O (1:1), conversion <2%
[13] = unbuffered H2O with acetonitrile (5%) added to dissolve the ester

Φapp, quantum yield for the appearance of GABA [1, 7]: 0.17 | Φapp, quantum yield for the appearance of rearranged acid [1, 7]: 0.15 | Φdis, quantum yield for the disappearance of pHP GABA [1, 7]: 0.17 | Φapp, quantum yield for the appearance of GABA [1, 8]: 0.11 | Φapp, quantum yield for the appearance of rearranged acid [1, 8]: 0.09 | Φdis, quantum yield for the disappearance of pHP GABA [1, 8]: 0.11 | Φapp, quantum yield for the appearance of GABA [1, 9]: 0.14 | Φapp, quantum yield for the appearance of rearranged acid [1, 9]: 0.13 | Φdis, quantum yield for the disappearance of pHP GABA [1, 9]: 0.15
Molecule: Cc1cc(C(=O)COC(=O)CCCN)cc(C)c1O.O=C(O)C(F)(F)F [Compound 8, 4-(2-(4-Hydroxy-3,5-dimethylphenyl)-2-oxoethoxy)-4-oxobutan-1-aminium-2,2,2-trifluoroacetate]

Molecule: CCOP(=O)(OCC)OCC(=O)c1ccc(O)c(C(C)=O)c1 [Compound 32, 2-(3-Acetyl-4-hydroxyphenyl)-2-oxoethyl diethyl phosphate]
Φdis, disappearance quantum yield (pHP diethyl phosphates) ([1]; 50% aq CH3CN): 0.03

Φapp, quantum yield for the appearance of GABA [1, 10]: 0.20 | Φapp, quantum yield for the appearance of rearranged acid [1, 10]: 0.18 | Φdis, quantum yield for the disappearance of pHP GABA [1, 10]: 0.21 | Φapp, quantum yield for the appearance of GABA [1, 7]: 0.20 | Φapp, quantum yield for the appearance of rearranged acid [1, 7]: 0.20 | Φdis, quantum yield for the disappearance of pHP GABA [1, 7]: 0.21 | Φapp, quantum yield for the appearance of GABA [1, 8]: 0.09 | Φapp, quantum yield for the appearance of rearranged acid [1, 8]: 0.06 | Φdis, quantum yield for the disappearance of pHP GABA [1, 8]: 0.09 | Φapp, quantum yield for the appearance of GABA [1, 9]: 0.19 | Φapp, quantum yield for the appearance of rearranged acid [1, 9]: 0.16 | Φdis, quantum yield for the disappearance of pHP GABA [1, 9]: 0.20
Molecule: NCCCC(=O)OCC(=O)c1ccc(O)cc1.O=C(O)C(F)(F)F [Compound 1, 4-(2-(4-Hydroxyphenyl)-2-oxoethoxy)-4-oxobutan-1-aminium-2,2,2-trifluoroacetate]
k2, rate constant for triplet decay ([2]; unbuffered H2O): 3.0 ^c 109 s^−1 | k1, rate constant for triplet rise [2, 11]: 4.4 1011 s^−1

Molecule: NCCCC(=O)OCC(=O)c1ccc(O)c([N+](=O)[O-])c1.O=C(O)C(F)(F)F [Compound 12, 4-(2-(4-Hydroxy-3-nitrophenyl)-2-oxoethoxy)-4-oxobutan-1-aminium-2,2,2-trifluoroacetate]
Photochemical reactivity [1]: Note: NA, not available. All runs were low conversions to products (<2%). Standard deviations are <±0.02. 3-NO2 (12), 3-OH (4), and 2-OH (5) did not react under these conditions and are omitted. Unbuffered 18 MΩ Ultrapure H2O was used.

Molecule: CCOP(=O)(OCC)OCC(=O)c1c(OC)cc(O)cc1OC [Compound 31, Diethyl (2-(4-hydroxy-2,6-dimethoxyphenyl)-2-oxoethyl) phosphate]
Φdis, disappearance quantum yield (pHP diethyl phosphates) ([1]; 50% aq CH3CN): 0.69 | Stability to aqueous hydrolysis (qualitative) [3]: less stable to aqueous hydrolysis

Molecule: NCCCC(=O)OCC(=O)c1ccc(O)cc1O.O=C(O)C(F)(F)F [Compound 5, 4-(2-(2,4-Dihydroxyphenyl)-2-oxoethoxy)-4-oxobutan-1-aminium-2,2,2-trifluoroacetate]
Photochemical reactivity [1]: Note: NA, not available. All runs were low conversions to products (<2%). Standard deviations are <±0.02. 3-NO2 (12), 3-OH (4), and 2-OH (5) did not react under these conditions and are omitted. Unbuffered 18 MΩ Ultrapure H2O was used.

Φapp, quantum yield for the appearance of GABA [1, 7]: 0.16 | Φapp, quantum yield for the appearance of rearranged acid [1, 7]: 0.13 | Φdis, quantum yield for the disappearance of pHP GABA [1, 7]: 0.15 | Φapp, quantum yield for the appearance of GABA [1, 8]: 0.08 | Φapp, quantum yield for the appearance of rearranged acid [1, 8]: 0.06 | Φdis, quantum yield for the disappearance of pHP GABA [1, 8]: 0.08 | Φapp, quantum yield for the appearance of GABA [1, 9]: 0.14 | Φapp, quantum yield for the appearance of rearranged acid [1, 9]: 0.13 | Φdis, quantum yield for the disappearance of pHP GABA [1, 9]: 0.15
Molecule: Cc1cc(C(=O)COC(=O)CCCN)ccc1O.O=C(O)C(F)(F)F [Compound 6, 4-(2-(4-Hydroxy-3-methylphenyl)-2-oxoethoxy)-4-oxobutan-1-aminium-2,2,2-trifluoroacetate]

Molecule: p-hydroxyphenacyl [pHP]
Triplet energy of the conjugate base ([4]; conjugate base of pHP): 61.2 kcal/mol | Triplet energy ([4]; un-ionized pHP): 71.6 kcal/mol

Molecule: NCCCC(=O)OCC(=O)c1ccc(O)c(C(=O)O)c1.O=C(O)C(F)(F)F [Compound 9, 4-(2-(3-Carboxy-4-hydroxyphenyl)-2-oxoethoxy)-4-oxobutan-1-aminium-2,2,2-trifluoroacetate]
k2, rate constant for triplet decay ([2]; unbuffered H2O): 1.0 109 s^−1 | k1, rate constant for triplet rise [2, 11]: 2.1 1011 s^−1

Molecule: CCOP(=O)(OCC)OCC(=O)c1ccc(O)cc1 [Compound 27, Diethyl (2-(4-hydroxyphenyl)-2-oxoethyl) phosphate]
Φdis, disappearance quantum yield (parent pHP diethyl phosphate) ([5]; 50% aq CH3CN): 0.40

Φapp, quantum yield for the appearance of GABA [1, 10]: 0.13 | Φapp, quantum yield for the appearance of rearranged acid [1, 10]: 0.19 | Φdis, quantum yield for the disappearance of pHP GABA [1, 10]: 0.21 | Φapp, quantum yield for the appearance of GABA [1, 12]: 0.35 | Φapp, quantum yield for the appearance of rearranged acid [1, 12]: 0.39 | Φdis, quantum yield for the disappearance of pHP GABA [1, 12]: 0.42
Molecule: N#Cc1cc(C(=O)COC(=O)CCCN)ccc1O.O=C(O)C(F)(F)F [Compound 13, 4-(2-(3-Cyano-4-hydroxyphenyl)-2-oxoethoxy)-4-oxobutan-1-aminium-2,2,2-trifluoroacetate]
τ^3, triplet lifetime [6]: 40.5 10^−9s

Φdis, disappearance quantum yield (pHP acetates) [1]: 0.08
Molecule: CC(=O)OCC(=O)c1ccc(O)c(C#N)c1 [Compound 26, 2-(3-Cyano-4-hydroxyphenyl)-2-oxoethyl acetate]

Molecule: CC(=O)c1ccc(O)cc1 [Compound 1d, p-hydroxyacetophenone, reference compound]
Reduction of pKa of the excited triplet state relative to ground-state pKa [4]: about 4.3 pKa units

Molecule: COC(=O)c1cc(C(=O)COC(=O)CCCN)ccc1O.O=C(O)C(F)(F)F [Compound 10, 4-(2-(4-Hydroxy-3-(methoxycarbonyl)phenyl)-2-oxoethoxy)-4-oxobutan-1-aminium-2,2,2-trifluoroacetate]
k2, rate constant for triplet decay ([2]; unbuffered H2O): 1.3 109 s^−1 | k1, rate constant for triplet rise [2, 11]: 3.2 1011 s^−1

Molecule: CCOP(=O)(OCC)OCC(=O)c1ccc(O)c(OC)c1 [Compound 28, Diethyl (2-(4-hydroxy-3-methoxyphenyl)-2-oxoethyl) phosphate]
Φdis, disappearance quantum yield (pHP diethyl phosphates) ([1]; 50% aq CH3CN): 0.39

Φapp, quantum yield for the appearance of GABA [1, 9]: 0.06
Molecule: COc1cc(C(=O)COC(=O)CCCN)ccc1O.O=C(O)C(F)(F)F [Compound 2, 4-(2-(4-Hydroxy-3-methoxyphenyl)-2-oxoethoxy)-4-oxobutan-1-amonium-2,2,2-trifluoroacetate]
k2, rate constant for triplet decay ([2]; unbuffered H2O): 1.3 109 s^−1 | k1, rate constant for triplet rise [2, 11]: 2.2 1011 s^−1

Molecule: CC(=O)OCC(=O)c1ccc(O)cc1 [Compound 24, 2-(4-Hydroxyphenyl)-2-oxoethyl acetate]
Φdis, disappearance quantum yield (parent pHP acetate) ([5]; 20% aq CH3CN or DMSO): 0.30

Molecule: CCOP(=O)(OCC)OCC(=O)c1cc(OC)c(O)c(OC)c1 [Compound 29, Diethyl (2-(4-hydroxy-3,5-dimethoxyphenyl)-2-oxoethyl) phosphate]
Φdis, disappearance quantum yield (pHP diethyl phosphates) ([1]; 50% aq CH3CN): 0.44 ^d | Φdis, disappearance quantum yield ([1]; λ = 350 nm, 50% aq CH3CN): d Φdis = 0.13 at λ = 350 nm.

Molecule: NCCCC(=O)OCC(=O)c1ccc(O)c(O)c1.O=C(O)C(F)(F)F [Compound 4, 4-(2-(3,4-Dihydroxyphenyl)-2-oxoethoxy)-4-oxobutan-1-aminium-2,2,2-trifluoroacetate]
Photochemical reactivity [1]: Note: NA, not available. All runs were low conversions to products (<2%). Standard deviations are <±0.02. 3-NO2 (12), 3-OH (4), and 2-OH (5) did not react under these conditions and are omitted. Unbuffered 18 MΩ Ultrapure H2O was used.

Φdis, disappearance quantum yield (pHP acetates) [1]: 0.17
Molecule: CC(=O)OCC(=O)c1ccc(O)cc1C#N [Compound 25, 2-(2-Cyano-4-hydroxyphenyl)-2-oxoethyl acetate]

Molecule: CCOP(=O)(OCC)OCC(=O)c1ccc(O)cc1OC [Compound 30, Diethyl (2-(4-hydroxy-2-methoxyphenyl)-2-oxoethyl) phosphate]
Φdis, disappearance quantum yield (pHP diethyl phosphates) ([1]; 50% aq CH3CN): 0.59 | Stability to aqueous hydrolysis (qualitative) [3]: less stable to aqueous hydrolysis

Molecule: NCCCC(=O)OCC(=O)c1ccc(O)c(C(N)=O)c1.O=C(O)C(F)(F)F [Compound 11, 4-(2-(3-Carbamoyl-4-hydroxyphenyl)-2-oxoethoxy)-4-oxobutan-1-aminium-2,2,2-trifluoroacetate]
k2, rate constant for triplet decay ([2]; unbuffered H2O): 2.2 109 s^−1

Φapp, quantum yield for the appearance of GABA [1, 9]: 0.03 | Φdis, quantum yield for the disappearance of pHP GABA [1, 9]: 0.03
Molecule: COc1cc(C(=O)COC(=O)CCCN)cc(OC)c1O.O=C(O)C(F)(F)F [Compound 3, 4-(2-(4-Hydroxy-3,5-dimethoxyphenyl)-2-oxoethoxy)-4-oxobutan-1-amonium-2,2,2-trifluoroacetate]
k1, rate constant for triplet rise [2, 13]: 2.7 1011 s^−1 | k2, rate constant for triplet decay [2, 13]: 2.8 ^d 109 s^−1
